Source: ChEMBL document CHEMBL1152835, “Synthesis and QSAR modeling of 2-acetyl-2-ethoxycarbonyl-1-[4(4'-arylazo)-phenyl]-N,N-dimethylaminophenyl aziridines as potential antibacterial agents” (2009)
Values after ≈ are worked out from the molar mass of the structure shown.

Assays:
Type in all cases: functional
Brevundimonas diminuta = assay: Antibacterial activities against Pseudomonas diminuta MTCC 3361 after 16 to 24 hrs by twofold serial dilution method
Method in brief: (§1)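 Agar twofold serial dilution; compounds from DMF stock. Inoculum about 10⁷ CFU/ml taken from log-phase broth culture. Plates in triplicate, incubated at 37 °C for 16–24 h. Azinomycin run under the same conditions as control drug. MIC = lowest concentration giving no visible growth.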

Escherichia coli = assay: Antibacterial activities against Escherichia coli ATCC 13067 after 16 to 24 hrs by twofold serial dilution method; method in brief: as §1
Staphylococcus aureus = assay: Antibacterial activities against Staphylococcus aureus ATCC 2943 after 16 to 24 hrs by twofold serial dilution method; method in brief: as §1
Bacillus subtilis = assay: Antibacterial activities against Bacillus subtilis ATCC 6633 after 16 to 24 hrs by twofold serial dilution method; details: for MIC: Bacillus subtilis, ATCC 6633; method in brief: as §1

SMILES | -logMIC (Brevundimonas diminuta) | -logMIC (Escherichia coli) | -logMIC (Staphylococcus aureus) | -logMIC (Bacillus subtilis) | MIC (Bacillus subtilis) [ng/mL]
CCOC(=O)C1(C(C)=O)C(c2ccc(N(C)C)cc2)N1c1ccc(/N=N/c2ccc(C)cc2)cc1 (stereo not drawn) | 4.591 |  |  |  | 
CCOC(=O)C1(C(C)=O)C(c2ccc(N(C)C)cc2)N1c1ccc(/N=N/c2ccc(O)cc2)cc1 (stereo not drawn) | 4.183 | 4.094 | 4.13 | 4.212 | 0.0614 (≈ 0.13 nM)
CCOC(=O)C1(C(C)=O)C(c2ccc(N(C)C)cc2)N1c1ccc(/N=N/c2cccc([N+](=O)[O-])c2)cc1 (stereo not drawn) | 4.586 | 4.399 | 4.469 | 4.658 | 0.022 (≈ 0.0438 nM)
CCOC(=O)C1(C(C)=O)C(c2ccc(N(C)C)cc2)N1c1ccc(/N=N/c2cccc(Cl)c2)cc1 (stereo not drawn) | 4.412 | 4.276 | 4.329 | 4.46 | 0.0347 (≈ 0.0706 nM)
CCOC(=O)C1(C(C)=O)C(c2ccc(N(C)C)cc2)N1c1ccc(/N=N/c2ccc(Cl)cc2)cc1 (stereo not drawn) | 4.348 | 4.228 | 4.276 | 4.39 | 0.0407 (≈ 0.083 nM)
CCOC(=O)C1(C(C)=O)C(c2ccc(N(C)C)cc2)N1c1ccc(/N=N/c2cccc(C)c2)cc1 (stereo not drawn) | 4.371 | 4.241 | 4.292 | 4.442 | 0.0361 (≈ 0.0768 nM)
CCOC(=O)C1(C(C)=O)C(c2ccc(N(C)C)cc2)N1c1ccc(/N=N/c2cccc(C(=O)O)c2)cc1 (stereo not drawn) | 4.495 | 4.337 | 4.398 | 4.553 | 0.028 (≈ 0.0559 nM)
CCOC(=O)C1(C(C)=O)C(c2ccc(N(C)C)cc2)N1c1ccc(/N=N/c2ccc([N+](=O)[O-])cc2)cc1 (stereo not drawn) | 4.524 | 4.378 | 4.445 | 4.586 | 0.0259 (≈ 0.0517 nM)
CCOC(=O)C1(C(C)=O)C(c2ccc(N(C)C)cc2)N1c1ccc(/N=N/c2cccc(Br)c2)cc1 (stereo not drawn) | 4.378 |  |  |  | 
CCOC(=O)C1(C(C)=O)C(c2ccc(N(C)C)cc2)N1c1ccc(/N=N/c2ccccc2OC)cc1 (stereo not drawn) | 4.421 |  |  |  | 
CCOC(=O)C1(C(C)=O)C(c2ccc(N(C)C)cc2)N1c1ccc(/N=N/c2ccccc2)cc1 (stereo not drawn) | 4.128 | 4.046 | 4.079 | 4.154 | 0.0701 (≈ 0.154 nM)
CCOC(=O)C1(C(C)=O)C(c2ccc(N(C)C)cc2)N1c1ccc(/N=N/c2cccc(O)c2)cc1 (stereo not drawn) | 4.212 | 4.118 | 4.155 | 4.243 | 0.0571 (≈ 0.121 nM)
CCOC(=O)C1(C(C)=O)C(c2ccc(N(C)C)cc2)N1c1ccc(/N=N/c2ccc(C(=O)O)cc2)cc1 (stereo not drawn) | 4.444 | 4.301 | 4.357 | 4.495 | 0.032 (≈ 0.0639 nM)
CCOC(=O)C1(C(C)=O)C(c2ccc(N(C)C)cc2)N1c1ccc(/N=N/c2cccc(OC)c2)cc1 (stereo not drawn) | 4.54 | 4.364 | 4.431 | 4.607 | 0.0247 (≈ 0.0508 nM)
